From ChEMBL document CHEMBL1139233, “Structure-activity relationships of cyclic peptide-based chemokine receptor CXCR4 antagonists: disclosing the importance of side-chain and backbone functionalities” (J Med Chem, 2007)
Activity calls are given as the source filed them. The calls are words filed in the database; no cut-off is given here.

Key:
[1] = system: Human immunodeficiency virus 1; assay: Inhibition of HIV1-induced cytopathogenicity in MT4 cells; format: functional, organism-based; details: Human immunodeficiency virus 1, MT4
Procedure, shortened: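 MT-4 cells were grown in RPMI 1640 with 10% heat-inactivated FCS and penicillin/streptomycin. Cells infected with HIV-1 IIIB (X4 strain) at MOI 0.01 were plated at 1.5 × 10⁴ cells/well with various compound concentrations. After 5 days at 37 °C in CO₂, viable cells were counted by MTT. EC50 for protection is the mean of ≥3 independent experiments.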

[2] = biological target: T1, C-X-C chemokine receptor type 4 (Homo sapiens, UniProt P61073); assay: Inhibition of [125I]SDF1 binding to CXCR4 transfected in CHO cells; format: cell-based
Procedure, shortened: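 CXCR4-expressing stable CHO transfectants were harvested with trypsin-EDTA, recovered 4-5 h in complete medium, and washed in cold PBS with 2 mg/mL BSA. Cells at 1 × 10⁷/mL were incubated with 0.1 nM [¹²⁵I]-SDF-1 for 2 h on ice with agitation. Bound label was separated by centrifugation through oil and gamma-counted.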

[3] = biological target: T1, C-X-C chemokine receptor type 4; assay: Antagonist activity against CXCR4 transfected in CHO cells upto 1 uM; format: functional, cell-based

T1 sequence (P61073 whole entry): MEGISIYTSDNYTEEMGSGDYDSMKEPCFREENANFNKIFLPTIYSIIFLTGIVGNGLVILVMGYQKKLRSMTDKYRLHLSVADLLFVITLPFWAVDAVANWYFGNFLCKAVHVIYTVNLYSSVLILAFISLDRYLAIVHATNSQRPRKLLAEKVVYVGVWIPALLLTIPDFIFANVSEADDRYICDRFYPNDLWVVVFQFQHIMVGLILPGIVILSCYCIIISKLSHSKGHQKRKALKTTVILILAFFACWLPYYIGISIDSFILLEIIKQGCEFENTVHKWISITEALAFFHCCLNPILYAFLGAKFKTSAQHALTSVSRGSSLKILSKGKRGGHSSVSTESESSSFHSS

| SMILES | EC50 [1] [µM] | IC50 [2] [nM] | further results |
| --- | --- | --- | --- |
| C[C@@H]1NC(=O)[C@H](Cc2ccc3ccccc3c2)NC(=O)[C@H](CCCNC(=N)N)NC(=O)[C@H](CCCNC(=N)N)NC(=O)[C@@H](Cc2ccc(O)cc2)NC1=O | 20 | 170 | – |
| CN1C(=O)CNC(=O)[C@H](Cc2ccc3ccccc3c2)NC(=O)[C@H](CCCNC(=N)N)NC(=O)[C@H](CCCNC(=N)N)NC(=O)[C@H]1Cc1ccc(O)cc1 | – | 128 | – |
| C[C@@H]1NC(=O)[C@@H](CCCNC(=N)N)NC(=O)[C@@H](Cc2ccc(O)cc2)NC(=O)CNC(=O)[C@H](Cc2ccc3ccccc3c2)NC1=O | 60 | > 1000 | – |
| N=C(N)NCCC[C@@H]1NC(=O)[C@H](CCCNC(=N)N)NC(=O)[C@@H](Cc2ccc(O)cc2)NC(=O)[C@H]2CCCN2C(=O)[C@H](Cc2ccc3ccccc3c2)NC1=O | – | > 1000 | – |
| C[C@H]1NC(=O)CNC(=O)[C@H](Cc2ccc3ccccc3c2)NC(=O)[C@H](CCCNC(=N)N)NC(=O)[C@H](CCCNC(=N)N)NC1=O | 115 | > 1000 | – |
| C[C@H]1NC(=O)CNC(=O)[C@H](Cc2ccc3ccccc3c2)NC(=O)[C@H](CCCNC(=N)N)NC(=O)[C@@H](CCCNC(=N)N)NC1=O | 29 | 130 | – |
| N=C(N)NCCC[C@@H]1NC(=O)[C@H](CCCNC(=N)N)NC(=O)[C@@H](Cc2ccc(O)cc2)NC(=O)CCNC(=O)[C@H](Cc2ccc3ccccc3c2)NC1=O | 3 | 47 | – |
| C[C@H]1NC(=O)[C@@H](Cc2ccc(O)cc2)NC(=O)CNC(=O)[C@H](Cc2ccc3ccccc3c2)NC(=O)[C@H](CCCNC(=N)N)NC1=O | 16 | – | – |
| N=C(N)NCCC[C@@H]1NC(=O)[C@H](CCCNC(=N)N)NC(=O)[C@@H](Cc2ccc(O)cc2)NC(=O)[C@H]2CCCCN2C(=O)[C@H](Cc2ccc3ccccc3c2)NC1=O | – | > 1000 | – |
| CN1C(=O)[C@H](CCCNC(=N)N)NC(=O)[C@@H](Cc2ccc(O)cc2)NC(=O)CNC(=O)[C@H](Cc2ccc3ccccc3c2)NC(=O)[C@@H]1CCCNC(=N)N | 9.53 | 99 | – |
| N=C(N)NCCC[C@@H]1NC(=O)[C@@H](CCCNC(=N)N)NC(=O)[C@@H](Cc2ccc(O)cc2)NC(=O)[C@H]2CCCCN2C(=O)[C@H](Cc2ccc3ccccc3c2)NC1=O | – | > 1000 | – |
| N=C(N)NCCC[C@@H]1NC(=O)[C@H](CCCNC(=N)N)NC(=O)[C@@H](Cc2ccc(O)cc2)NC(=O)CNC(=O)[C@H](Cc2ccc3ccccc3c2)NC1=O | 0.16 | – | – |
| N=C(N)NCCC[C@@H]1NC(=O)[C@@H](CCCNC(=N)N)NC(=O)[C@@H](Cc2ccc(O)cc2)NC(=O)[C@H]2CCCN2C(=O)[C@H](Cc2ccc3ccccc3c2)NC1=O | – | > 1000 | – |
| N=C(N)NCCC[C@@H]1NC(=O)[C@H](CCCNC(=N)N)NC(=O)[C@@H](Cc2ccc(O)cc2)NC(=O)[C@@H]2CCCN2C(=O)[C@H](Cc2ccc3ccccc3c2)NC1=O | – | > 1000 | – |
| C[C@@H]1NC(=O)[C@H](CCCNC(=N)N)NC(=O)[C@H](CCCNC(=N)N)NC(=O)[C@@H](Cc2ccc(O)cc2)NC(=O)CN(C)C1=O | – | – | IC50 ([2]; cho): 167 nM |
| C[C@@H]1NC(=O)[C@@H](Cc2ccc(O)cc2)NC(=O)CNC(=O)[C@H](Cc2ccc3ccccc3c2)NC(=O)[C@H](CCCNC(=N)N)NC1=O | 12 | – | – |
| CN1C(=O)[C@@H](CCCNC(=N)N)NC(=O)[C@@H](Cc2ccc(O)cc2)NC(=O)CNC(=O)[C@H](Cc2ccc3ccccc3c2)NC(=O)[C@@H]1CCCNC(=N)N | 0.782 | 21 | – |
| C[C@@H]1NC(=O)[C@H](Cc2ccc3ccccc3c2)NC(=O)CNC(=O)[C@@H](Cc2ccc(O)cc2)NC(=O)[C@@H](CCCNC(=N)N)NC1=O | – | – | Activity [3]: inactive |
| C[C@@H]1NC(=O)[C@H](Cc2ccc3ccccc3c2)NC(=O)CNC(=O)[C@@H](Cc2ccc(O)cc2)NC(=O)[C@H](CCCNC(=N)N)NC1=O | – | – | Activity [3]: inactive |
| N=C(N)NCCC[C@@H]1NC(=O)[C@@H](CCCNC(=N)N)NC(=O)[C@@H](Cc2ccc(O)cc2)NC(=O)CNC(=O)[C@H](Cc2ccc3ccccc3c2)NC1=O | 0.39 | – | – |
| C[C@H]1NC(=O)[C@H](Cc2ccc3ccccc3c2)NC(=O)[C@H](CCCNC(=N)N)NC(=O)[C@H](CCCNC(=N)N)NC(=O)[C@@H](Cc2ccc(O)cc2)NC1=O | 0.49 | 11 | – |
| C[C@@H]1NC(=O)CNC(=O)[C@@H](Cc2ccc(O)cc2)NC(=O)[C@@H](CCCNC(=N)N)NC(=O)[C@H](CCCNC(=N)N)NC1=O | – | – | Activity [3]: inactive |
| C[C@@H]1NC(=O)[C@H](CCCNC(=N)N)NC(=O)[C@H](CCCNC(=N)N)NC(=O)[C@@H](Cc2ccc(O)cc2)NC(=O)CNC1=O | > 120 | > 1000 | – |
| CN1C(=O)[C@@H](Cc2ccc(O)cc2)NC(=O)CNC(=O)[C@H](Cc2ccc3ccccc3c2)NC(=O)[C@H](CCCNC(=N)N)NC(=O)[C@H]1CCCNC(=N)N | 0.088 | 3 | – |
| N=C(N)NCCC[C@@H]1NC(=O)[C@H](CCCNC(=N)N)NC(=O)[C@@H](Cc2ccc(O)cc2)NC(=O)[C@@H]2CCCCN2C(=O)[C@H](Cc2ccc3ccccc3c2)NC1=O | – | > 1000 | – |
| C[C@@H]1NC(=O)CNC(=O)[C@@H](Cc2ccc(O)cc2)NC(=O)[C@H](CCCNC(=N)N)NC(=O)[C@H](CCCNC(=N)N)NC1=O | – | – | Activity [3]: inactive |
| C[C@@H]1NC(=O)[C@H](CCCNC(=N)N)NC(=O)[C@@H](Cc2ccc(O)cc2)NC(=O)CNC(=O)[C@H](Cc2ccc3ccccc3c2)NC1=O | > 120 | > 1000 | – |
| C[C@@H]1NC(=O)[C@H](CCCNC(=N)N)NC(=O)[C@@H](CCCNC(=N)N)NC(=O)[C@@H](Cc2ccc(O)cc2)NC(=O)CNC1=O | > 120 | > 1000 | – |

Now from value to compound, other results behind:

| EC50 [1] [µM] | IC50 [2] [nM] | SMILES | further results |
| --- | --- | --- | --- |
| 1.4 | – | CN1C(=O)[C@@H](Cc2ccc(O)cc2)NC(=O)CNC(=O)[C@H](Cc2ccc3ccccc3c2)NC(=O)[C@H](CCCNC(=N)N)NC(=O)[C@@H]1CCCNC(=N)N | – |
| – | 256 | CN1CC(=O)N[C@H](Cc2ccc(O)cc2)C(=O)N[C@H](CCCNC(=N)N)C(=O)N[C@@H](CCCNC(=N)N)C(=O)N[C@@H](Cc2ccc3ccccc3c2)C1=O | – |
| – | 563 | CN1C(=O)[C@H](CCCNC(=N)N)NC(=O)[C@@H](CCCNC(=N)N)NC(=O)[C@@H](Cc2ccc(O)cc2)NC(=O)CNC(=O)[C@@H]1Cc1ccc2ccccc2c1 | – |
| – | 157 | CN1C(=O)CNC(=O)[C@H](Cc2ccc3ccccc3c2)NC(=O)[C@H](CCCNC(=N)N)NC(=O)[C@@H](CCCNC(=N)N)NC(=O)[C@H]1Cc1ccc(O)cc1 | – |
| – | > 1000 | N=C(N)NCCC[C@@H]1NC(=O)[C@@H](CCCNC(=N)N)NC(=O)[C@@H](Cc2ccc(O)cc2)NC(=O)[C@@H]2CCCN2C(=O)[C@H](Cc2ccc3ccccc3c2)NC1=O | – |
| 38 | 350 | N=C(N)NCCC[C@@H]1NC(=O)[C@@H](CCCNC(=N)N)NC(=O)[C@@H](Cc2ccc(O)cc2)NC(=O)CCNC(=O)[C@H](Cc2ccc3ccccc3c2)NC1=O | – |
| 10 | 92 | C[C@@H]1NC(=O)[C@H](Cc2ccc3ccccc3c2)NC(=O)[C@H](CCCNC(=N)N)NC(=O)[C@@H](CCCNC(=N)N)NC(=O)[C@@H](Cc2ccc(O)cc2)NC1=O | – |
| – | 640 | N=C(N)NCCC[C@@H]1NC(=O)[C@@H](CCCNC(=N)N)NC(=O)[C@@H](Cc2ccc(O)cc2)NC(=O)[C@@H]2CCCCN2C(=O)[C@H](Cc2ccc3ccccc3c2)NC1=O | – |
| 0.67 | 11 | C[C@H]1NC(=O)[C@H](Cc2ccc3ccccc3c2)NC(=O)[C@H](CCCNC(=N)N)NC(=O)[C@@H](CCCNC(=N)N)NC(=O)[C@@H](Cc2ccc(O)cc2)NC1=O | – |
| – | 250 | CN1C(=O)[C@H](CCCNC(=N)N)NC(=O)[C@H](CCCNC(=N)N)NC(=O)[C@@H](Cc2ccc(O)cc2)NC(=O)CNC(=O)[C@@H]1Cc1ccc2ccccc2c1 | – |
